Columns and labels:
[1] = target: T1, 5-hydroxytryptamine receptor 6 (Homo sapiens, UniProt P50406); assay: Displacement of [3H]LSD from human 5-HT6 receptor expressed in HEK293 cell membranes at 100 nM incubated for 60 mins by radioligand binding assay
Method in brief: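 Competition binding on membranes of HEK-293 cells transiently expressing human 5-HT6; 4 of protein incubated 60 min at 37 °C in duplicate with 2.5 nM [3H]-LSD in 50 mM Tris-HCl pH 7.4, 10 mM MgCl₂, 0.5 mM EDTA. Compounds tested at 10^-7 M for % displacement (n = 3), then Ki calculated. GF/C filtration, five ice-cold buffer washes.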

[2] = Cytotoxicity against human SH-SY5Y cells assessed as inhibition of cell growth after 72 hrs by MTT assay; assay type: cell-based
Method in brief: (§1)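 SH-SY5Y cells grown in DMEM with 2 mM L-glutamine, streptomycin, 100 IU/mL penicillin, 1 mM non-essential amino acids, 10% heat-inactivated FBS, 37 °C, 5% CO₂. Seeded at 2000 cells/well, serum-starved 24 h for synchrony, then exposed to test compounds (DMSO below 0.1%) at various concentrations up to 100. Growth read by MTT colorimetric assay after 72 h.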

[3] = Cytotoxicity against human SH-SY5Y cells assessed as inhibition of cell growth at 100 uM after 72 hrs by MTT assay; assay type: cell-based; conditions: read-out: GI; method in brief: as §1
[4] = target: T1, 5-hydroxytryptamine receptor 6; assay: Displacement of [3H]LSD from human 5-HT6 receptor expressed in HEK293 cell membranes incubated for 60 mins by radioligand binding assay

T1 sequence (P50406 whole entry): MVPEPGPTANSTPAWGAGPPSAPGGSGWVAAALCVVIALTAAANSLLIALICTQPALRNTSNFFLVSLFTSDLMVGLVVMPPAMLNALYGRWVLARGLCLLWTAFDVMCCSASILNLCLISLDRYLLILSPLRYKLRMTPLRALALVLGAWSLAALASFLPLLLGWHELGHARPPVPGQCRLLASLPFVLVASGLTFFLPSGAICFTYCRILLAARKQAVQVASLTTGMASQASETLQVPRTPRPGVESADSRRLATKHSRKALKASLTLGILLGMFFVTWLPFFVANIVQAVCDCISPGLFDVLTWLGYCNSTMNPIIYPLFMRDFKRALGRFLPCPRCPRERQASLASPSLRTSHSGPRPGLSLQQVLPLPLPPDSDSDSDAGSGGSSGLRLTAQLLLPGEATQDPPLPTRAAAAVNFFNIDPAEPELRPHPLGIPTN

inhibition [1] [%]	Ki [4] [µM]	Structure (SMILES)	IC50 [2] [µM]	inhibition at 72 h, 100 µM [3] [%]
16		CN(C)CCn1c(=O)sc2cc(S(=O)(=O)c3ccccc3)ccc21	86.9	
3		O=c1sc2cc(S(=O)(=O)Nc3cccc4ccccc34)ccc2n1CCN1CCCCC1	25.2	
0		CN(C)CCn1c(=O)sc2cc(S(=O)(=O)N(C)c3cccc4ccccc34)ccc21	29	
11		O=c1sc2cc(NS(=O)(=O)c3ccccc3)ccc2n1CCN1CCCC1		25
6		O=c1sc2cc(NS(=O)(=O)c3ccccc3)ccc2n1CCN1CCCCC1		39
5		CN(C)CCn1c(=O)sc2cc(NS(=O)(=O)c3ccccc3)ccc21		20
40		CN(c1cccc2ccccc12)S(=O)(=O)c1ccc2c(c1)sc(=O)n2CCN1CCCC1	102	
	0.1	CN(C)CCn1c(=O)sc2cc(S(=O)(=O)Nc3cccc4ccccc34)ccc21	45.7	
10		CN(c1ccccc1)S(=O)(=O)c1ccc2c(c1)sc(=O)n2CCN1CCCC1	49.5	
20		O=c1sc2cc(N(S(=O)(=O)c3ccccc3)S(=O)(=O)c3ccccc3)ccc2n1CCN1CCCC1		19
37		O=c1sc2cc(S(=O)(=O)Nc3ccccc3)ccc2n1CCN1CCCC1	10	
7		O=c1sc2cc(S(=O)(=O)Nc3ccccc3)ccc2n1CCN1CCCCC1	17.4	
22		CN(C)CCn1c(=O)sc2cc(NS(=O)(=O)c3ccc4ccccc4c3)ccc21		17
14		CN(c1cccc2ccccc12)S(=O)(=O)c1ccc2c(c1)sc(=O)n2CCN1CCCCC1	91.9	
5		CN(C)CCn1c(=O)sc2cc(S(=O)(=O)N(C)c3ccccc3)ccc21	91	
0		CN(c1ccccc1)S(=O)(=O)c1ccc2c(c1)sc(=O)n2CCN1CCCCC1	50	
0		O=c1sc2cc(S(=O)(=O)Nc3cccc4ccccc34)ccc2n1CCN1CCCC1	68.6	
4		O=c1sc2cc(NS(=O)(=O)c3ccc4ccccc4c3)ccc2n1CCN1CCCCC1		5
21		CN(C)CCn1c(=O)sc2cc(S(=O)(=O)Nc3ccccc3)ccc21		0
0		O=c1sc2cc(NS(=O)(=O)c3ccc4ccccc4c3)ccc2n1CCN1CCCC1		28
11		O=c1sc2cc(S(=O)(=O)c3ccccc3)ccc2n1CCN1CCCCC1	44.1	

From ChEMBL document CHEMBL3407480, “6-Sulfonylbenzothiazolones as potential scaffolds for the design of 5-HT6 ligands” (Eur J Med Chem, 2015)
